The test system of series [1] is KARPAS-299. The series is described as follows: Antiproliferative activity against human KARPAS299 cells after 96 hrs by cell counting assay. It is filed as functional, cell-based. Conditions: KARPAS-299, 96 h. Put shortly:
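KARPAS-299 cells exposed to a range of compound concentrations for 96 h. Growth inhibition read by Cell Counting Kit-8.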

Series [2] has as its target ALK tyrosine kinase receptor (Homo sapiens, UniProt Q9UM73).
Series [3] concerns the target Vascular endothelial growth factor receptor 2 (Homo sapiens, UniProt P35968). The series is described as follows: Inhibition of KDR using Bio-Gastrintide as substrate by TR-FRET assay in presence of 50 uM of ATP. (In TR-FRET formats the signal depends on donor and acceptor labels being close together.)
The nature of series [4]: Clearance in mouse liver microsomes assessed as per mg of protein after 30 mins by LC/MS analysis. It is filed as ADME, Microsome. Conditions: read-out: CLH. The essentials: (§1)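 1 µM compound incubated at 37 °C for 30 min with liver microsomes (0.5 mg protein/mL) in 50 mM phosphate buffer pH 7.4 with 1 mM NADPH. Reaction stopped with threefold volume of acetonitrile and centrifuged. Remaining compound in supernatant quantified by LC/MS.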
On the technique in general: Liver microsomes are a subcellular fraction often used to study metabolism.

The target in series [5] is Mast/stem cell growth factor receptor Kit (Homo sapiens, UniProt P10721). The series is described as follows: Inhibition of KIT using Bio-HER2tide as substrate by TR-FRET assay in presence of 50 uM of ATP.
Sequence of Mast/stem cell growth factor receptor Kit (P10721 whole entry): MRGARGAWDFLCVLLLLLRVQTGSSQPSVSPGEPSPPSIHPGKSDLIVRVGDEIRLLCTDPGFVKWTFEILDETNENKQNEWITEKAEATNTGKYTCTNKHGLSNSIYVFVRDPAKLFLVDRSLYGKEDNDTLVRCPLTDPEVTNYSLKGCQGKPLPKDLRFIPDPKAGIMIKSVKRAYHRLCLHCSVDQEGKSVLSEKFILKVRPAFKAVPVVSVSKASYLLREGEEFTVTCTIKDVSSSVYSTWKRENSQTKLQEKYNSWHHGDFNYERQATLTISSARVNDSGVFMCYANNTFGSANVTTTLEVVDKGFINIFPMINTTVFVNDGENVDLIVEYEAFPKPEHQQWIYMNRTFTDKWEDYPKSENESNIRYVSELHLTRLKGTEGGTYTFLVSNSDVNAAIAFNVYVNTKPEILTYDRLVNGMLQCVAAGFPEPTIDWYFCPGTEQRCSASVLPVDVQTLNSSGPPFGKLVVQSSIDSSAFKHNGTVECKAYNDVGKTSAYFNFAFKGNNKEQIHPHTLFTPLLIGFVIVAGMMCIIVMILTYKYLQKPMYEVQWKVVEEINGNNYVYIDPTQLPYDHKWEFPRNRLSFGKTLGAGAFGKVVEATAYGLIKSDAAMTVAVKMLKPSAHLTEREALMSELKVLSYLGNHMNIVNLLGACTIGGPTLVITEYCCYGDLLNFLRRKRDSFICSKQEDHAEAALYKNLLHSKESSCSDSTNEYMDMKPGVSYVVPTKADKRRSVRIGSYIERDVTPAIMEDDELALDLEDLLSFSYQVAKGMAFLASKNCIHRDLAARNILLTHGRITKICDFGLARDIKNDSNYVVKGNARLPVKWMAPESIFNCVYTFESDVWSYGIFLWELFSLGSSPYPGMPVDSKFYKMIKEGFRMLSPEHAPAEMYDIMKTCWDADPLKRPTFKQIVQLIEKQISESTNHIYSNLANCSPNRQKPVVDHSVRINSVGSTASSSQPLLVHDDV
For series [6], the target named is Hepatocyte growth factor receptor (Homo sapiens, UniProt P08581). Kind of series: Inhibition of MET using Bio-HER2tide as substrate by TR-FRET assay in presence of 50 uM of ATP.
Series [7] can be described thus: Clearance in human liver microsomes assessed as per mg of protein after 30 mins by LC/MS analysis. It is filed as ADME, Microsome. Conditions: read-out: CLH. The essentials: as §1
Series [8] in a line: in vivo. The note with it: cynomolgus monkey, iv, 0.5 mg/kg.
The nature of series [9]: Cmax in Sprague-Dawley rat at 1 mg/kg, po. It is filed as ADME, organism-based. Set-up: dose 1 mg/kg, route oral. The note with it: in vivo. Put shortly:
(§2)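 Sprague–Dawley rats, n = 3 per group, dosed po or iv at 1 mg/kg in 10% N,N-dimethylacetamide, 20% HP-β-CD and 0.02 M HCl in water. Heparinized blood taken at 0.08–72 h after iv and 0.50–72 h after po. Plasma analysed by LC–MS/MS.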

Series [10] is described as follows: Half life in Sprague-Dawley rat at 1 mg/kg, po. It is filed as ADME, organism-based. Set-up: dose 1 mg/kg, route oral. Conditions: in vivo. The essentials:
as §2

The nature of series [11]: Half life in Sprague-Dawley rat at 1 mg/kg, iv. It is filed as ADME, organism-based. Conditions: in vivo. Set-up: dose 1 mg/kg, route intravenous. The essentials: as §2
In series [12] the test system is KARPAS-299. Kind of series: Antitumor activity against human KARPAS299 cells expressing NPM-ALK xenografted mouse model assessed as tumor growth inhibition at 20 mg/kg, po. It is filed as functional. Conditions: read-out: GI. For orientation: A xenograft is tissue or cells of one species grown in another, often human tumour cells in immunodeficient mice.
Series [13] in a line: Oral bioavailability in Sprague-Dawley rat at 1 mg/kg. Conditions: in vivo. It is filed as ADME, organism-based. The essentials:
as §2

Series [14] can be described thus: in vivo. The note with it: cynomolgus monkey, po, 0.5 mg/kg.
A further series relates to NCI-H2228. Kind of series: Antitumor activity against human NCI-H2228 cells expressing EML4-ALK xenografted mouse model assessed as tumor growth inhibition at 20 mg/kg, po. It is filed as functional. The note with it: read-out: GI.
A short description of series [15]: Volume of distribution at steady state in cynomolgus monkey at 0.5 mg/kg, iv. It is filed as ADME, organism-based, Macaca fascicularis. On the set-up: dose 0.5 mg/kg, route intravenous. The note with it: in vivo, read-out: Vdss. The essentials:
(§3)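 Fasted cynomolgus monkeys, n = 2 per group, dosed po or iv at 0.5 mg/kg in 10% DMSO, 20% HP-β-CD and 0.02 M HCl in water. Heparinized blood sampled at 0.08–48 h after iv and 0.50–48 h after po. Plasma quantified by LC–MS/MS.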

The nature of series [16]: Total clearance in cynomolgus monkey at 0.5 mg/kg, iv. It is filed as ADME, organism-based, Macaca fascicularis. Set-up: dose 0.5 mg/kg, route intravenous. Conditions: in vivo. The essentials: as §3
A short description of series [17]: Volume of distribution at steady state in Sprague-Dawley rat at 1 mg/kg, iv. Set-up: dose 1 mg/kg, route intravenous. It is filed as ADME, organism-based. The note with it: in vivo, read-out: Vdss. Put shortly:
as §2

The nature of series [18]: AUC in cynomolgus monkey at 0.5 mg/kg, po. It is filed as ADME, organism-based, Macaca fascicularis. On the set-up: dose 0.5 mg/kg, route oral. The note with it: plasma. Put shortly:
as §3

The nature of series [19]: Oral bioavailability in cynomolgus monkey at 0.5 mg/kg. It is filed as ADME, organism-based, Macaca fascicularis. Conditions: in vivo. Put shortly:
as §3

The nature of series [20]: AUC in Sprague-Dawley rat at 1 mg/kg, po. It is filed as ADME, organism-based. Set-up: dose 1 mg/kg, route oral. Conditions: plasma. Put shortly: as §2
Series [21] in a line: Total clearance in Sprague-Dawley rat at 1 mg/kg, iv. Conditions: in vivo. It is filed as ADME, organism-based. On the set-up: dose 1 mg/kg, route intravenous. The essentials:
as §2

For the next series, the system named is Mus musculus. The series is described as follows: Toxicity in human NCI-H2228 cells expressing EML4-ALK xenografted mouse model assessed as body weight loss at 20 mg/kg, po. Conditions: in vivo.
Series [22] is described as follows: Cmax in cynomolgus monkey at 0.5 mg/kg, po. Set-up: dose 0.5 mg/kg, route oral. It is filed as ADME, organism-based, Macaca fascicularis. The note with it: in vivo. The essentials: as §3

Molecules are shown by their SMILES. Where only a bound is given, the exact number is not on record here.

Sequence of Vascular endothelial growth factor receptor 2 (P35968 whole entry): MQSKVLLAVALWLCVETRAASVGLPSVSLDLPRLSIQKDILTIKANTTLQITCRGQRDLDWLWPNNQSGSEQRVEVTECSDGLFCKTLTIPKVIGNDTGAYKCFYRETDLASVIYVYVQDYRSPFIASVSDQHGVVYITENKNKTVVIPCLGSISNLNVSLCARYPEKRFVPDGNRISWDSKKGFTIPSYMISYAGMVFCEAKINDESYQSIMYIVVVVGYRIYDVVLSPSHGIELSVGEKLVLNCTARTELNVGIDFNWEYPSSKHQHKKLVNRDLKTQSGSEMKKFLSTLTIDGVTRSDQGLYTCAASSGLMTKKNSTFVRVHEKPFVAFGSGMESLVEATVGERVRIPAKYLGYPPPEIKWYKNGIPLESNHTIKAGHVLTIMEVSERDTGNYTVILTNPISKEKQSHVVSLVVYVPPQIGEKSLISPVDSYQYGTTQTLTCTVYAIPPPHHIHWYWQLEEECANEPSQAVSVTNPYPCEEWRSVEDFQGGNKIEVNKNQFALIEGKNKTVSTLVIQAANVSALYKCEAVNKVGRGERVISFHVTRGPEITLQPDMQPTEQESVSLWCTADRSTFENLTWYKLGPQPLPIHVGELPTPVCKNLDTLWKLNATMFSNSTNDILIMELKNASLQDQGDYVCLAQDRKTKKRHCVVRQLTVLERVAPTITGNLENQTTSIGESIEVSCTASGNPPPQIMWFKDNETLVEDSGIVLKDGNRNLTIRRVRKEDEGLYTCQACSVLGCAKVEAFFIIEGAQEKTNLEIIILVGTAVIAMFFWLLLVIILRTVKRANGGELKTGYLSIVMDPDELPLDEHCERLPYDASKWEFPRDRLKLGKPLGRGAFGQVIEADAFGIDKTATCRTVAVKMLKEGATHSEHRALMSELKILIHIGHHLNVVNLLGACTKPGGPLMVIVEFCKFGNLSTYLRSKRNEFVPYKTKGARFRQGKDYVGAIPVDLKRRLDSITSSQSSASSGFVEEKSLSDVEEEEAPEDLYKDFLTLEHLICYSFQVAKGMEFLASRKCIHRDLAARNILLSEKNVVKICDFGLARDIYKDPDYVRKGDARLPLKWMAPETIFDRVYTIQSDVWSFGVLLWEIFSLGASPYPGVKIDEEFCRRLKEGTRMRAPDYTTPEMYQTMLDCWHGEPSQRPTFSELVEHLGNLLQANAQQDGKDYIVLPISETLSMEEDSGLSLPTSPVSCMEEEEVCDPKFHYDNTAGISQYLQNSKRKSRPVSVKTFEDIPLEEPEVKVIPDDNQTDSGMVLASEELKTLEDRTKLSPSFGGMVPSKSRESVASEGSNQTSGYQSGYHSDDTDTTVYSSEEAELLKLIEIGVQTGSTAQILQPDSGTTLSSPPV
Sequence of ALK tyrosine kinase receptor (Q9UM73 whole entry): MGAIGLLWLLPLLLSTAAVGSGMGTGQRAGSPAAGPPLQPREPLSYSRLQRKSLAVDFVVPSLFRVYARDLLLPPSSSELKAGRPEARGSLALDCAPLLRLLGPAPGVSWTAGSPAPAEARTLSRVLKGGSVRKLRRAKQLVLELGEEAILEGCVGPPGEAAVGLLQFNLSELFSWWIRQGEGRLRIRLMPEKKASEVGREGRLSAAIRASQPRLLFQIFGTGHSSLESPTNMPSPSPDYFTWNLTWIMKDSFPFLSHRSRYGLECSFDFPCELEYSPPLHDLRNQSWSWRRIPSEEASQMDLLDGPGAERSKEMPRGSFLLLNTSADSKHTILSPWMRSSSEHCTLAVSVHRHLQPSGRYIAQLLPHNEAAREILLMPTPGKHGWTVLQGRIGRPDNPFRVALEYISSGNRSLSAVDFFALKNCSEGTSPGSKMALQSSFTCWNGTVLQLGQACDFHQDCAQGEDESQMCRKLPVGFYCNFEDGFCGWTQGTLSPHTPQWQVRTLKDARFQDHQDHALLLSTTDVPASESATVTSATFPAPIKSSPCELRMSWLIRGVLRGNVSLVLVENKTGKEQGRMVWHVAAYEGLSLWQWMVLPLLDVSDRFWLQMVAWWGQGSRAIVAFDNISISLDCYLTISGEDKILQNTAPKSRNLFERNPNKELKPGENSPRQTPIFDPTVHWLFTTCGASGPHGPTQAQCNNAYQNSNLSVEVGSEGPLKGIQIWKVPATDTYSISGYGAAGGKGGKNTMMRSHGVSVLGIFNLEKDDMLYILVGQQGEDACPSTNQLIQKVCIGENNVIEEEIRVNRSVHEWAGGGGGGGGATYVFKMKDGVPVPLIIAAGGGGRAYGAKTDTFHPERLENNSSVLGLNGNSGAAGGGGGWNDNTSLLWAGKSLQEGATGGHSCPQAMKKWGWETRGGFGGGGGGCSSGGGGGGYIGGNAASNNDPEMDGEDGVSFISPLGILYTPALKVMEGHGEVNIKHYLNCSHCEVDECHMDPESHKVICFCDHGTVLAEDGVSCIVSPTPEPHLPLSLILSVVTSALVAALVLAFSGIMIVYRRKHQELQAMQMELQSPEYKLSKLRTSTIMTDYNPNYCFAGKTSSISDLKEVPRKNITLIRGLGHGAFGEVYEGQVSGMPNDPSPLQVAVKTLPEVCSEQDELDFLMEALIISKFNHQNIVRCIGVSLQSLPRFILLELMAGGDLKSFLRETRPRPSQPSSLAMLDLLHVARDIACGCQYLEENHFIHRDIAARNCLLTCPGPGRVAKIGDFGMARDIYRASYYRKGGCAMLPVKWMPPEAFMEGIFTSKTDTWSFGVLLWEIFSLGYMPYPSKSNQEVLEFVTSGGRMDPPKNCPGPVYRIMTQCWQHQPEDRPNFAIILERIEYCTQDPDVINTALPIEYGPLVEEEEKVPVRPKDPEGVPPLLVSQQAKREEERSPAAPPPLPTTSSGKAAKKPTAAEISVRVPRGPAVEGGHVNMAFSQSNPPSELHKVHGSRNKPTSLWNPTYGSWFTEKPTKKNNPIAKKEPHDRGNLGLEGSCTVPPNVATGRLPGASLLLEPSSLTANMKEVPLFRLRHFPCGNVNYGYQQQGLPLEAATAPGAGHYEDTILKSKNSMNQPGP

Regarding `CC1(C)c2ccc(C3CCN(C4CC4)CC3)cc2C(=O)c2c1[nH]c1cc(C#N)ccc21`, the half-maximal inhibitory concentration (IC50) (usually the concentration that inhibits the measured activity by half) in the series on KARPAS-299 [1] was 121 nM; in series [2], 44 nM; in [3], 882 nM; in series [5], over 5000 nM; in series [6], over 5000 nM. The microsomal CLint worked out at 20 µL/min/mg in series [4] and 59.1 µL/min/mg in series [7].

Take `CCc1cc2c(cc1N1CCN(C3CC3)CC1)C(C)(C)c1[nH]c3cc(C#N)ccc3c1C2=O`: the IC50 in the series on KARPAS-299 [1] is 45.8 nM; in series [2] it was 5.2 nM; in series [3], 4210 nM; in series [5] it was over 5000 nM; in series [6], over 5000 nM. Besides, the microsomal CLint in series [4] turned out to be 3.3 µL/min/mg; in [7], 22.1 µL/min/mg.

Consider `CC1(C)c2ccc(N3CCN(C4CC4)CC3)cc2C(=O)c2c1[nH]c1cc(C#N)ccc21`, for which the half-maximal inhibitory concentration (IC50) is 238 nM in the series with KARPAS-299 [1]; 233 nM in [2]; over 5000 nM in series [3]; over 5000 nM in [5]; over 5000 nM in series [6]. For the same compound, the microsomal CLint was found to be 24.9 µL/min/mg in series [4] and 16.4 µL/min/mg in series [7].

For the compound `CC1(C)c2cc(N3CCC(N4CCOCC4)CC3)ccc2C(=O)c2c1[nH]c1cc(C#N)ccc21`, the 50% inhibitory concentration (IC50) in the series on KARPAS-299 [1] is 26.5 nM; in series [2], 16 nM; in [3] it was 759 nM; in series [5], 2990 nM; in series [6], over 5000 nM. Moreover, the microsomal CLint worked out at 72 µL/min/mg in [4] and 106 µL/min/mg in series [7].

With `CCCc1cc2c(cc1N1CCC(N3CCOCC3)CC1)C(C)(C)c1[nH]c3cc(C#N)ccc3c1C2=O`, the IC50 with KARPAS-299 [1] is 26.1 nM; in [2], 1.1 nM; in [3], over 5000 nM; in series [5], over 5000 nM; in series [6], over 5000 nM. The microsomal CLint in [4] was 58.5 µL/min/mg; in series [7], 17.1 µL/min/mg.

In the case of `CC1(C)c2ccc(C3CCN(C4COC4)CC3)cc2C(=O)c2c1[nH]c1cc(C#N)ccc21`, the IC50 was 86.9 nM in the series on KARPAS-299 [1]; 67 nM in series [2]; 2520 nM in [3]; over 5000 nM in [5]; over 5000 nM in [6]. Moreover, the microsomal CLint in series [4] and in series [7] was 38.6 µL/min/mg in each case.

Consider `CCc1cc2c(cc1N1CCN(C3COC3)CC1)C(C)(C)c1[nH]c3cc(C#N)ccc3c1C2=O`, for which the half-maximal inhibitory concentration (IC50) in series [3], in series [5] and in series [6] was over 5000 nM each time.

`CC1(C)c2ccc(N3CCN(C4COC4)CC3)cc2C(=O)c2c1[nH]c1cc(C#N)ccc21`: the IC50 in the series with KARPAS-299 [1] is 151 nM; in series [3] it was over 5000 nM; in series [5] it was over 5000 nM; in [6], over 5000 nM. Also, the figures for the microsomal CLint in series [4] and in series [7] were 20.6 µL/min/mg and 14.2 µL/min/mg, respectively.

Consider `CCc1cc2c(cc1N1CCC(N3CCOCC3)CC1)C(C)(C)c1[nH]c3cc(C#N)ccc3c1C2=O` [ALECTINIB], for which the half-life (usually how long it takes for the measured level to halve) in “in vivo [8]” is 10.4 h; in series [10], 12.6 h; in series [11] it was 17.8 h; in “in vivo [14]”, 8.38 h. The IC50 in the series with KARPAS-299 [1] is 3 nM; in series [5] it was over 5000 nM; in [6], over 5000 nM. Further, the values for the Cmax in series [9] and in [22] were 60.8 ng/mL and 55.8 ng/mL, respectively. The inhibition in vivo at 20 mg/kg in the series with KARPAS-299 [12] was determined as 119%; with NCI-H2228, 168%. The bioavailability (as a rule, the share of a dose that reaches the circulation, judged against a reference dose that is usually intravenous) was determined as 65.2% in series [13] and 50.4% in series [19]. Moreover, the Vd in series [15] came out at 5.28 L/kg; in series [17] it was 9.33 L/kg. Further, the microsomal CLint in [4] worked out at 8.7 µL/min/mg; in series [7], 17.7 µL/min/mg. The clearance (in general, the rate of elimination divided by the concentration) was determined as 6.04 mL/min/kg in series [16] and 7.79 mL/min/kg in [21]. The exposure (AUC) (in general, the area under the concentration-time curve, a measure of exposure) in [18] was 696 ng·h/mL; in series [20], 1400 ng·h/mL. Moreover, the Activity entry in the series with Mus musculus is reported as “Non-toxic”.

For `Cc1cc2c(cc1N1CCC(N3CCOCC3)CC1)C(C)(C)c1[nH]c3cc(C#N)ccc3c1C2=O`, the IC50 with KARPAS-299 [1] was 4.8 nM; in series [3] it was 186 nM; in series [5], 1060 nM; in [6], over 5000 nM. For the same compound, the microsomal CLint was found to be 15.8 µL/min/mg in series [4] and 23 µL/min/mg in [7].

On to `CCc1cc2c(cc1N1CCN(C3CCC3)CC1)C(C)(C)c1[nH]c3cc(C#N)ccc3c1C2=O`, for which the IC50 with KARPAS-299 [1] was 22.4 nM; in [2] it was 2.4 nM; in [3] it was 3120 nM; in series [5], over 5000 nM; in series [6], over 5000 nM. Further, the microsomal CLint in series [4] was 4.4 µL/min/mg; in series [7], 15.6 µL/min/mg.

Values taken from ChEMBL document CHEMBL1938232 (Bioorg Med Chem, 2012).
